Rows were chosen to be rich in hits. Some 2.2% of all compounds tested hit in one or more screens of this group.
Ecoli rRNA inh: reduced GFP signal of wild-type E. coli, primary screen, bacterial rRNA inhibitor project, GFP/RFP fluorescence, OD600, single point | E. coli WT GFP vs humanized-ribosome RFP mutants, 24 h; stronger effect = lower value; DMSO median 0, no signal -100 | GFP signal change (wild-type ribosome), % (no concentration beside the values) | 350,000 tested, 1.6% active;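 active = significant combined selectivity score with lowered wild-type GFP, culture density cut under 30%, mutant RFP and density less affected; inactive = any of these conditions unmet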
PvdQ acylase: P. aeruginosa PvdQ acylase inhibitors, primary screen, biochemical, fluorescence, plate reader and imaging, single point | PvdQ acylase [Pseudomonas aeruginosa LESB58] | purified PvdQ acylase | inhibition, % at 10 µM | 340,000 tested, 0.063% active; in the data active = inhibition above about 30%, passing the limit was not always enough; inconclusive = no clear call, values can overlap the other calls;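 also: 0% = vehicle neutral wells and 100% = reference inhibitor wells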
FN deposition inh: inhibitors of fibronectin matrix deposition, primary screen, AH1F cells, Alexa488-fibronectin fluorescence, plate reader. AH1F fibroblasts, overnight. inhibition, % at 12.6 µM. 350,000 tested, 0.086% active;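 active = mean inhibition across replicates of 30% or more, regardless of how many single replicates reach that level; inconclusive = mean under 30% yet at least half of replicates reach 30%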;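 also: positive control wells lacked labelled fibronectin entirely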
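material = AH1F fibroblast monolayer depositing Alexa488-labelled fibronectin into matrix | amount = 10000 AH1F cells/well | buffer or medium = DMEM plus 2% serum, read in PBS | incubation = 1 h cell adhesion before compound, then overnight fibronectin incubation | detection = fluorescence at 485 nm excitation, 525 nm emission | evaluation = percent inhibition as loss of matrix-bound fibronectin fluorescence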
Env fusion inh: inhibitors of HIV-1 Env-driven cell-cell fusion, primary screen, HeLa-JRFL effector, CEM21 target cells, luciferase; AID 651610, 2012; 360,000 tested, 1.1% active; inhibition, % at 12.3 µM;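 active = mean replicate inhibition score of at least 50 and every replicate individually at or above 50; inconclusive = only one of the two criteria met; inactive = mean below 50 and not all replicates reaching 50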;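 also: 0% = plate neutral controls and 100% = maraviroc near 300 nM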
ERp5 inh: inhibitors of ERp5-driven insulin aggregation, primary screen, biochemical, turbidity, absorbance 650 nm, single point; 90 min; inhibition, % at 9.99 µM; 350,000 tested, 0.05% active; AID 651711, 2012;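 active = mean replicate inhibition above about 25%, with every replicate also reaching it, limit read from the data, passing the limit was not always enough; inconclusive = only one of those two criteria met; inactive = neither criterion met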
Target sequence (Q15084 whole entry, looked up): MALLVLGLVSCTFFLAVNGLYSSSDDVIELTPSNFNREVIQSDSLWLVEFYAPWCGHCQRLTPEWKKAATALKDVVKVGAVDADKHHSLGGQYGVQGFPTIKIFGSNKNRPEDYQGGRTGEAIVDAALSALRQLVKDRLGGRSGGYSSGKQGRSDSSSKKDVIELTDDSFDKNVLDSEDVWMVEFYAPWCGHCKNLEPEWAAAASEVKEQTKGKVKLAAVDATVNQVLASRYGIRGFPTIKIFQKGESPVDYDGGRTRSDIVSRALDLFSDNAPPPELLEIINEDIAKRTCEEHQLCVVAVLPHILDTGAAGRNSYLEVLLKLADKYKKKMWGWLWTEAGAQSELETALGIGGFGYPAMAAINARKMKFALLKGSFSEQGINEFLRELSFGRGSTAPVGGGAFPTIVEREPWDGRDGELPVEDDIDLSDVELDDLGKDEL
PDI inh: inhibitors of human PDI, primary screen, biochemical, turbidity, single point, plate reader; Protein disulfide-isomerase (Homo sapiens), P07237; PDI insulin aggregation turbidity, A650, 90 min; inhibition, % at 10 µM; 350,000 tested, 0.052% active; AID 588391, 2011;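 active = mean inhibition across replicates of 30% or more, whatever share of single replicates reach that level; inconclusive = mean inhibition below 30% while every single replicate reaches 30%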
* marks the source's active call; other numbers are inactive results; i = inactive; ? = inconclusive; . = no result given; [ ] = remark or other dose.

SMILES	Ecoli rRNA inh	PvdQ acylase	FN deposition inh	Env fusion inh	ERp5 inh	PDI inh
CN(Cc1ccc(F)cc1)C(=O)c1cccc(S(=O)(=O)N2CCN(c3ccc(F)cc3)CC2)c1	-14.6	5.0	0.0	56.7*	4.1	2.5
N/C(=N\OC(=O)Cc1ccc(Cl)cc1)c1ccncc1	-21.5*	-9.8	-3.3	-1.6	2.5	7.0
CN1CCN(C(=O)c2cccc(-c3cnc4cnc(-c5ccccc5Oc5ccccc5)cn34)c2)CC1	-22.6	.	40.3*	0.3	0.9	4.2
CC(C)NC(=O)C1(C)CCN1Cc1ccc(-c2ccccc2)cc1 (configuration not stated)	-0.6	.	0.6	56.6*	6.6	11.1
O=C(C[C@H]1C[C@@H]2c3cc(NC(=O)NC4CCCCC4)ccc3O[C@@H]2[C@H](CO)O1)NC1CCCC1	2.2	.	-8.9	.	.	.
Cc1ccc2c(c1)OC(=O)CC2c1ccccc1 (configuration not stated)	.	10.6	3.2	.	.	-0.9
Nc1nc(Nc2ccccc2)nc(NCc2ccco2)c1[N+](=O)[O-]	.	3.4	14.7	-24.7	.	-0.2
O=C(C1CCCC1)N1CCCCN2[C@@H](CO)[C@@H](c3ccc(-c4cccc(F)c4)cc3)[C@@H]2C1	.	.	.	.	-1.9	.
COCCNC(=O)[C@H]1[C@H](CO)[C@H]2Cn3c(ccc(-c4ccccc4F)c3=O)[C@H]2N1C(=O)C1CC1	3.3	.	.	.	-3.8	.
C[C@H]1CN([C@@H](C)CO)C(=O)c2cc(NC(=O)Cn3cnnn3)ccc2O[C@H]1CN(C)Cc1ccc(-c2ccccc2)cc1	3.0	.	.	-15.0[16.7 µM]	-2.0	.
COC(=O)c1c(NC(=O)COc2ccc(Cl)cc2)sc2c1CC(C)(C)NC2(C)C	6.9	5.8	.	57.3*	6.8	-1.0
C[C@@H]1CN([C@@H](C)CO)C(=O)c2cccc(NC(=O)Nc3ccc(C(F)(F)F)cc3)c2O[C@@H]1CN(C)C(=O)Nc1cccc2ccccc12	-1.0	.	35.6*	17.6[16.7 µM]	3.9	.
CCCCNC(=S)N1CCN(c2ccc(C(C)=O)cc2)CC1	-21.7*	0.8	2.3	-4.4	0.0	-8.9
Cc1ccc(S(=O)(=O)N(C)C[C@H]2Oc3c(NC(=O)c4nc5ccccc5s4)cccc3C(=O)N([C@H](C)CO)C[C@@H]2C)cc1	-5.2	.	.	.	-6.6	.
CC(=O)[C@@]1(O)Cc2c(O)c3c(c(O)c2[C@H](O[C@H]2C[C@H](N)[C@H](O)[C@H](C)O2)C1)C(=O)c1ccccc1C3=O	72.8	.	-66.7	95.1*	-2.8	7.9
CCO[C@H]1OC(C(=O)N2CCN(Cc3ccccc3)CC2)=C[C@@H](c2ccc(C(F)(F)F)cc2)[C@@H]1CCCO	-44.0	3.7	-0.7	26.5	3.0	7.0
NC(=S)N/N=C\c1ccccc1OCc1ccccc1	-26.3*	-4.3	.	-22.4	-3.6	-6.8
Cc1ccc(S(=O)(=O)NCc2ccc3c(c2)OCO3)cc1C	-9.2	35.9*	-2.9	-0.4	3.9	-6.8
COC(=O)C[C@H]1CC[C@@H]2[C@@H](COc3ccc(NC(=O)Cc4cccs4)cc3C(=O)N2C)O1	-3.2	.	40.1*	14.8[16.7 µM]	-3.3	.
CCCC[C@@H]1CNCCN1CCc1cccc2ccccc12	-20.2*	28.1	5.1	-14.0	5.8	-6.5
CCC(=O)Nc1sc(Cc2ccccc2)c(C)c1C(N)=O	-51.0	14.2	6.0	1.3	9.0	-3.3
O=C(Nc1cccc(S(=O)(=O)Nc2ccc(Cl)cc2)c1)c1ccc(Cl)nc1	-35.9	-7.8	.	56.3*	-1.3	2.1
O=C(C[C@@H]1C/C=C/CC[C@H](Cc2ccc(F)cc2)C(=O)O[C@H](c2ccccc2)CNC1=O)NCCO	0.8	10.8	1.1	66.9*	2.5	5.8
C[C@@H]1CCCCO[C@H](CN(C)Cc2ccc(C(F)(F)F)cc2)[C@@H](C)CN([C@@H](C)CO)C(=O)c2cc(NS(=O)(=O)c3ccccc3)ccc2O1	-12.5	.	-12.7	-30.8[16.7 µM]	7.5	.
C[C@H](CO)N1C[C@H](C)[C@@H](CN(C)Cc2ccncc2)Oc2ccc(NC(=O)c3ccncc3)cc2C1=O	3.0	.	.	13.8[16.7 µM]	0.8	.
SMILES	Ecoli rRNA inh	PvdQ acylase	FN deposition inh	Env fusion inh	ERp5 inh	PDI inh
N#CCC(=O)Nc1ccc(C(=O)OCC(=O)Nc2ccc3ccccc3c2)cc1	-17.6*	-10.4	-5.6	-9.0	2.8	12.9
Cc1noc(C)c1NC(=O)N(C)C[C@@H]1Oc2ncc(C#Cc3ccccc3)cc2C(=O)N([C@H](C)CO)C[C@@H]1C	-1.8	.	10.8	4.0[16.7 µM]	0.4	.
COc1ccccc1CNC(=O)CSCc1cnn(-c2ccccc2)c1-n1cccc1	.	-4.6	6.4	-1.8	.	2.2
C[C@@H]1CN([C@@H](C)CO)C(=O)Cc2cc(NC(=O)Nc3ccc4c(c3)OCO4)ccc2O[C@H]1CN(C)Cc1ccc(Cl)c(Cl)c1	-0.8	.	.	57.4*[16.7 µM]	-1.3	.
C[C@H]1CCCCO[C@H](CN(C)C(=O)C2CCCCC2)[C@@H](C)CN([C@@H](C)CO)C(=O)c2cc(NC(=O)Nc3ccc(F)cc3)ccc2O1	-4.6	.	.	7.1[16.7 µM]	0.7	.
Cc1cccc(-c2ccc3[nH]c4c(c3c2)CCN2C[C@@H]([C@H](C)O)[C@@H](N(C)C(=O)Nc3ccc(F)cc3)C[C@@H]42)c1	-21.8*	.	.	21.9	3.5	17.4
CO[C@H]1CN(C)C(=O)c2ccc(NC(=O)c3cnccn3)cc2OC[C@@H](C)NC[C@@H]1C	3.6	.	-14.8	4.9[16.7 µM]	.	.
O=C1C=C(N2CCOCC2)c2ccccc2C1=O	51.6	12.3	2.2	65.0*	21.0	1.9
CCC(CC)C(=O)NCCc1cc2ccc(C)cc2[nH]c1=O	-14.2*	7.7	7.2	14.7	1.7	-14.6
O=C(O)c1ccc(-c2nc(-c3ccccc3)cs2)cc1	-20.5*	1.2	-1.4	-41.4	3.4	5.0
CCOc1cccc(NC(=O)/C(C#N)=C\c2cn(CC(=O)O)c3ccccc23)c1	-29.0	-9.4	0.0	-17.7	0.7	-3.5
CCC1NC(=O)c2ccccc2N1c1cccc(Cl)c1 (configuration not stated)	-45.3*	-0.5	2.0	18.3	-5.9	11.3
Cc1nc2cc(Cl)c(Cl)cc2n1CCCO	-21.6*	.	7.6	7.0	1.2	-1.9
